Assay [1] concerns MDA231 BAX/BAK knockdown (siRNA) cells. Description: Drug screen and low-throughput cell viability. The assay is classed as cell-based, human. The settings on record: 48 hr treatment, CellTiter-Glo % survival, BAX/BAK KD versus control. A general note: ATP-based viability assays read luminescence as a measure of living cells.
The test system of the next assay is BT-549 cells. Put plainly: Extracellular flux assay, ECAR. The format is cell-based, human. The settings on record: 2 µM, 24 hrs. A digest of the protocol:
(§1)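 Seahorse XF96: cells were seeded for 24 h, then treated for a further 24 h. One hour before the run they were changed to XF Base medium, pH 7.4, with 1 mM L-glutamine. ECAR was read three times at baseline and three times after each sequential injection of glucose (10 mM), oligomycin (1 µM) and 2-DG (50 mM). Readings were protein-normalized, baseline-subtracted and expressed as fold change versus DMSO.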

For a further assay, the system named is aldolase in BT-549 cells. Put plainly: Aldolase activity assay. The format is cell-based, human. The settings on record: 24 hr treatment. Put shortly: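 Cells (1×10^6 for MDA231) were exposed to test compound for 24 h. Aldolase or GAPDH activity was then measured with a commercial kit following the maker's protocol. Values were normalized to protein concentration and expressed as fold change relative to DMSO.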

For the next assay, the target named is T1, HDAC6 (Homo sapiens, UniProt Q9UBN7).
T1 sequence (Q9UBN7 1-1215): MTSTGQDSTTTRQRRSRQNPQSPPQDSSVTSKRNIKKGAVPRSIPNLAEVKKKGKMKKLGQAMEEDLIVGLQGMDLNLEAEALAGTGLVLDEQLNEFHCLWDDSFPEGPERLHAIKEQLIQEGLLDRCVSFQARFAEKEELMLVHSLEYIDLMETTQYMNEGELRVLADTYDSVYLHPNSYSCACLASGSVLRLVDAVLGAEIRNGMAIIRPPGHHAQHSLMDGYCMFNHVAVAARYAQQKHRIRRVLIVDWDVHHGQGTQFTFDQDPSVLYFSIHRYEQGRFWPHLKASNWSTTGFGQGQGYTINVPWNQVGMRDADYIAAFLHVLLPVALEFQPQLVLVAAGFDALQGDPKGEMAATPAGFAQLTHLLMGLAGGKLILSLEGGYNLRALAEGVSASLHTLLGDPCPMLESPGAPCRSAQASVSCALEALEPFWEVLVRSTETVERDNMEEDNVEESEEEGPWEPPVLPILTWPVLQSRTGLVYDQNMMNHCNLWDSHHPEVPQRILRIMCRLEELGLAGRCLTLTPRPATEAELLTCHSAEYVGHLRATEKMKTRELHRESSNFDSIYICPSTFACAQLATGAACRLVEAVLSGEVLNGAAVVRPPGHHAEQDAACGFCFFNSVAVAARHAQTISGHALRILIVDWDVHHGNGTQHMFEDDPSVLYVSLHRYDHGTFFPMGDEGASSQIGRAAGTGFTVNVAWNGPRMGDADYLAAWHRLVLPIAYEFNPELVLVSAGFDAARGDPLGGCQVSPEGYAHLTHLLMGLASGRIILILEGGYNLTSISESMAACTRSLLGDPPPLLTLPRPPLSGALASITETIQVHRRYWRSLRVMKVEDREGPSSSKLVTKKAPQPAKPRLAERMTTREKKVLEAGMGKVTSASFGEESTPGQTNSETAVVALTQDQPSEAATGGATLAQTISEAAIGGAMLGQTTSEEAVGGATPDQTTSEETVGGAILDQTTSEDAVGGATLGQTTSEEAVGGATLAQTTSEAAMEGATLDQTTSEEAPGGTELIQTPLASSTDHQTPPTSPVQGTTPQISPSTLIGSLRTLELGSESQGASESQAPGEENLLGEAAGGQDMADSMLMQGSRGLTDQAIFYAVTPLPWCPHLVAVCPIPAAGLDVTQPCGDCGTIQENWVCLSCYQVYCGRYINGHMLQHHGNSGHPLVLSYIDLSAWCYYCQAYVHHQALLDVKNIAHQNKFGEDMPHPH
Description: HDAC inhibitory assay. The assay is classed as biochemical.

A further assay concerns the target T2, HDAC7 (Homo sapiens, UniProt Q8WUI4).
T2 sequence (Q8WUI4 1-952): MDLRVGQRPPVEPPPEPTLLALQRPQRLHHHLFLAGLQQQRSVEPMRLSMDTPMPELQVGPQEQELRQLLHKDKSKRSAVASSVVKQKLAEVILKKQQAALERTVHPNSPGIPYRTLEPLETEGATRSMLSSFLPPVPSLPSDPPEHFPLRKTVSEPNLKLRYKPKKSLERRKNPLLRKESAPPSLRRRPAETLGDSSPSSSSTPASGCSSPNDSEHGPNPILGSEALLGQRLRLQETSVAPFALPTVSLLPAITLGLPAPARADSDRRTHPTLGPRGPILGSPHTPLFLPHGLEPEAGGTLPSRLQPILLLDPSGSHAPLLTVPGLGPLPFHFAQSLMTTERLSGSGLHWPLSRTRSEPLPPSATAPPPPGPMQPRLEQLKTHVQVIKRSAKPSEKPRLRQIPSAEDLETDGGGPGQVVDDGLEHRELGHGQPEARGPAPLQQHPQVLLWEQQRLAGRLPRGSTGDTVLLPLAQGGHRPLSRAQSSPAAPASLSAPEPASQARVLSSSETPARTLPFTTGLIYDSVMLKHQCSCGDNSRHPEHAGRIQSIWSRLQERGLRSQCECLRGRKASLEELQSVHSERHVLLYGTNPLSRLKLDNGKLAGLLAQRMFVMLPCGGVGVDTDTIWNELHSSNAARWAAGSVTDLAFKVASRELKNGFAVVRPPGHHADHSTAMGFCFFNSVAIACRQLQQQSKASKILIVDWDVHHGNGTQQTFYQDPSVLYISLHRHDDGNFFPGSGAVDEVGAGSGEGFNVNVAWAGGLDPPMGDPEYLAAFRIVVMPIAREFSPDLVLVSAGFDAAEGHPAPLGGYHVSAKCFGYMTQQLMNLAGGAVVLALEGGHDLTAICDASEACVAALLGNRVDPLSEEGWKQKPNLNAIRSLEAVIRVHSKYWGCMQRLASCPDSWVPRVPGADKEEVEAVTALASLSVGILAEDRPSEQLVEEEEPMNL
Description: HDAC inhibitory assay. The format is biochemical.

In another assay the target is T3, HDAC8 (Homo sapiens, UniProt Q9BY41).
T3 sequence (Q9BY41 1-377): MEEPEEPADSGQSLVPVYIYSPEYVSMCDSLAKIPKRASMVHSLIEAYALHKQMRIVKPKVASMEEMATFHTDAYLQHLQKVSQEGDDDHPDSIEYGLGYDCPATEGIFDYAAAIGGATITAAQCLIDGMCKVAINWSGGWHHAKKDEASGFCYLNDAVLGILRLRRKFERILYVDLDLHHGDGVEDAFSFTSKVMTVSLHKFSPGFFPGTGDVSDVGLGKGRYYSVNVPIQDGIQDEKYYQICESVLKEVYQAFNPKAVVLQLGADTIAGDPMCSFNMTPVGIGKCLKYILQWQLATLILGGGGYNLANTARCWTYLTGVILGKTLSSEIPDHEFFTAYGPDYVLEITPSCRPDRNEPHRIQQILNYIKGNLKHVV
Description: HDAC inhibitory assay. The format is biochemical.

The target of the next assay is HDAC1 (Homo sapiens, UniProt Q13547). Description: HDAC inhibitory assay. The assay is classed as biochemical.
The next assay deals with MDA231 cells. Put plainly: Extracellular flux assay, ECAR. The assay is classed as cell-based, human. Particulars: 2 µM, 24 hrs. Put shortly:
as §1

For assay [2], the system named is glucose transporter 1, hexokinase II. Particulars: cited from earlier work.

Chain of HDAC1 (Q13547 whole entry): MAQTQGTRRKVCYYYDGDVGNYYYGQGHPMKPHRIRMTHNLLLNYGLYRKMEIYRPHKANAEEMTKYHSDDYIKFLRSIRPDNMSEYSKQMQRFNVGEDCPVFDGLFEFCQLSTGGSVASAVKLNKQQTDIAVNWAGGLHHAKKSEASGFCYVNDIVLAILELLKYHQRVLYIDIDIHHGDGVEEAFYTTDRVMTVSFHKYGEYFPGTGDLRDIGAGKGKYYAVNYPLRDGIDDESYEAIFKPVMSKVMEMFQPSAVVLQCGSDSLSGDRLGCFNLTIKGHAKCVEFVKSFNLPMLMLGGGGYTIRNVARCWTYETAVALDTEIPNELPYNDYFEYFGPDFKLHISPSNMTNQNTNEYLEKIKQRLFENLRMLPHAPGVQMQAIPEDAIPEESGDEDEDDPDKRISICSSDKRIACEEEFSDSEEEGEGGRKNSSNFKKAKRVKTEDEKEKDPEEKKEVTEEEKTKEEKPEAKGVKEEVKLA

As for `CN(C)CC[C@H](CSc1ccccc1)Nc1ccc(S(=O)(=O)NC(=O)c2ccc(N3CCN(Cc4ccccc4-c4ccc(Cl)cc4)CC3)cc2)cc1[N+](=O)[O-]` [ABT-737], the “response to apoptosis-inducing agents” value in assay [1] is on record as “broadly resistant”.

For the compound `O=C(CCCCCCNC(=O)c1cnc(N(c2ccccc2)c2ccccc2Cl)nc1)NO` [ACY-241], the “glycolysis and glycolytic capacity (ECAR)” value in the assay on BT-549 cells (1 µM) was “confirmed all the above results”.

With `O=C(CCCCCCNC(=O)c1cnc(N(c2ccccc2)c2ccccc2)nc1)NO` [ACY-1215], the aldolase enzymatic activity entry with aldolase in BT-549 cells is given as “reduced aldolase activity”.

Consider `O=C(CCCCCCC(=O)Nc1ccccc1)NO` [SAHA, suberoylanilide hydroxamic acid], for which the “inhibition of HDAC activity” value at HDAC6, against HDAC7, against HDAC8 and on HDAC1 was “inhibits the activity” each time.

On to `COc1cc([C@@H]2c3cc4c(cc3[C@@H](O[C@@H]3O[C@@H]5CO[C@@H](C)O[C@H]5[C@H](O)[C@H]3O)[C@H]3COC(=O)[C@H]23)OCO4)cc(OC)c1O` [etoposide], for which, in assay [1], the “response to apoptosis-inducing agents” value was “broadly resistant”.

Regarding `O=C(CCCCCCC(=O)Nc1ccc([C@H]2O[C@@H](CSc3nc(-c4ccccc4)c(-c4ccccc4)o3)C[C@@H](c3ccc(CO)cc3)O2)cc1)NO` [tubacin], in the assay with BT-549 cells, the “glycolysis and glycolytic capacity (ECAR)” value is “confirmed all the above results”. For the same compound, the “extracellular acidification rate (ECAR)” value with MDA231 cells is “reduction”.

For the compound `CCCC(CCC)C(=O)O` [valproate], in assay [2], the “glucose transporter 1” value is “reduction in the glucose transporter 1” and the “hexokinase II activity” value is reported as “reduction in hexokinase II activity”.

(Values after publication PMC7810372 (Science Advances, 2021).)
